Assays:
[1] = Cmax in mouse at 5 mg/kg, po; assay type: ADME, organism-based; parameters: dose 5 mg/kg, route oral; settings: in vivo
[2] = target: T1, Free fatty acid receptor 2 (Homo sapiens, UniProt O15552); test: Agonist activity at human FFA2 receptor expressed in CHO cells assessed as inhibition of forskolin-induced cAMP production; assay type: functional, cell-based
T1 sequence (O15552 whole entry): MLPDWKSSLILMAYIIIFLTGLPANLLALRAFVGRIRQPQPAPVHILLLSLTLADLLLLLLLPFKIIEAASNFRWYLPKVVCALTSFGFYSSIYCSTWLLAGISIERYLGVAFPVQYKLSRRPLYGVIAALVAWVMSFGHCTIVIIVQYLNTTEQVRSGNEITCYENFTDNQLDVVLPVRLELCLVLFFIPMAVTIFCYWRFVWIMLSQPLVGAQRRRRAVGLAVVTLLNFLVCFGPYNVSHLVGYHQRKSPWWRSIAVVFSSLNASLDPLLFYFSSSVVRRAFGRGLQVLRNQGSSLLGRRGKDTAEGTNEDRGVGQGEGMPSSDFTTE
In short: (§1)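 Suspended cells, 10,000 per well, in Hank's balanced salt solution with 25 mM HEPES and 0.01% (w/v) BSA. Stimulated with forskolin (5 μM final) plus serially diluted test ligands, room temperature for 30 min. Antibody and lysis reagents then added, followed by overnight dark incubation with detection solution. Luminescence read (RLU). Efficacy expressed relative to acetate. Means of four experiments.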

[3] = Tmax in mouse at 5 mg/kg, po; assay type: ADME, organism-based; parameters: dose 5 mg/kg, route oral; settings: in vivo
[4] = Mean residence time in mouse at 5 mg/kg, po; assay type: ADME, organism-based; parameters: dose 5 mg/kg, route oral; settings: in vivo
[5] = Volume of distribution at steady state in Sprague-Dawley rat at 0.5 mg/kg, iv; assay type: ADME, organism-based; parameters: dose 0.5 mg/kg, route intravenous; settings: in vivo, read-out: Vdss
In short: (§2)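 Male Sprague-Dawley rats dosed 0.5 mg/kg iv.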

Rattus norvegicus [6] = test: AUC in Sprague-Dawley rat at 0.5 mg/kg, iv; assay type: ADME, organism-based, Plasma; parameters: dose 0.5 mg/kg, route intravenous; settings: in vivo; in short: as §2
Rattus norvegicus [7] = test: Clearance in Sprague-Dawley rat at 0.5 mg/kg, iv; assay type: ADME, organism-based; parameters: dose 0.5 mg/kg, route intravenous; settings: in vivo; in short: as §2
[8] = AUC in mouse at 5 mg/kg, po; assay type: ADME, organism-based; parameters: dose 5 mg/kg, route oral; settings: plasma
[9] = Mean residence time in Sprague-Dawley rat at 0.5 mg/kg, iv; assay type: ADME, organism-based; parameters: dose 0.5 mg/kg, route intravenous; settings: in vivo; in short: as §2
[10] = target: T2, Free fatty acid receptor 2 (Homo sapiens) (UniProt O15552); test: Agonist activity at human FFA2 receptor expressed in CHO cells assessed as inhibition of forskolin-induced cAMP production relative to acetate; assay type: functional, cell-based; in short: as §1
T2 sequence (whole entry): T1 sequence (O15552 whole entry)

3T3-L1 = test: Inhibition of lipolysis in mouse 3T3L1 cells; assay type: functional, cell-based
In short: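 Lipolysis measured in 3T3L1 adipocytes across a concentration range of test compound. Sensitivity to pertussis toxin treatment also examined. Means of three experiments.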

[11] = target: T3, Free fatty acid receptor 2 (Mus musculus) (UniProt Q8VCK6); test: Agonist activity at mouse FFA2 receptor expressed in CHO cells assessed as inhibition of forskolin-induced cAMP production; assay type: functional, cell-based; in short: as §1
T3 sequence (whole entry): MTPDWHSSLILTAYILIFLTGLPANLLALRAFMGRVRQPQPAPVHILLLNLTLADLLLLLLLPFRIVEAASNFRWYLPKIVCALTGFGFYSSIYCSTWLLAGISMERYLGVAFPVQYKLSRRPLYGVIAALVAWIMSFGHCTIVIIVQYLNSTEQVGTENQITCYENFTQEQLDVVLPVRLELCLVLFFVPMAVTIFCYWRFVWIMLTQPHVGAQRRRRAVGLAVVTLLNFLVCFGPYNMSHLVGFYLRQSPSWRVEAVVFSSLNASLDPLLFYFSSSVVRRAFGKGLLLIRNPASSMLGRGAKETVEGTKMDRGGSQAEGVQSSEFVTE

[12] = Metabolic stability in rat liver microsomes assessed as compound remaining after 30 mins; assay type: ADME, Microsome; settings: read-out: Stability
In short: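 Incubated with rat liver microsomes; percent parent remaining at 30 min.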

SMILES | Cmax [1] | IC50 [2] | Tmax [3] | MRT [4] | Vd [5] | AUC (Rattus norvegicus [6]) | CL (Rattus norvegicus [7]) | AUC [8] | MRT [9] | Efficacy [10] | inhibition (3T3-L1) | Activity [11] | remaining at 0.5 h [12]
CC(C)(C)[C@H](C(=O)Nc1ncc(Cl)s1)c1ccc(Cl)cc1 | 569 ng/mL | 1000 nM | 2 h | 7.6 h | 4.4 L/kg | 1.03 µg·h/mL | 8 mL/min/kg | 4550 µg·h/mL | 9 h | 97% |  |  | 
Cc1cnc(NC(=O)[C@H](c2ccc(Cl)cc2)C(C)C)s1 |  | 800 nM |  |  |  |  |  |  |  | 99% | Dose-dependent effect | 1.4 µM | 
CC(C)[C@H](C(=O)Nc1ncc(Cl)s1)c1ccc(Cl)cc1 |  | 700 nM |  |  | 8.3 L/kg | 0.249 µg·h/mL | 33 mL/min/kg |  | 4.2 h | 100% |  |  | 
CC(C)(C)[C@H](C(=O)Nc1ncc(-c2ccccc2)s1)c1ccc(Cl)cc1 | 1870 ng/mL | 700 nM | 2 h | 9.2 h | 2.7 L/kg | 1.67 µg·h/mL | 5.33 mL/min/kg | 18600 µg·h/mL | 9.1 h | 111% |  |  | 
CC(C)[C@H](C(=O)Nc1nccs1)c1ccc(Cl)cc1 | 5 ng/mL | 700 nM | 1 h | 1.8 h | 7 L/kg | 0.079 µg·h/mL | 107 mL/min/kg | 10 µg·h/mL | 1.1 h | 100% | Dose-dependent effect | 1 µM | 2%
